≈ marks a conversion by molar mass, not a printed value.
Legend:
Format in all cases: functional
[1] = test system: Escherichia coli; experiment: Minimum inhibitory concentration against Escherichia coli Vogel
In short: (§1)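 Standard microdilution method against a panel of five Gram-negative and five Gram-positive bacterial strains. The MIC (µg/mL) was recorded for each strain.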

[2] = test system: Enterococcus faecalis; experiment: Minimum inhibitory concentration against […] MGH-2; in short: as §1
[3] = test system: Enterobacter cloacae; experiment: Minimum inhibitory concentration against […] MA-2646; in short: as §1
[4] = test system: Klebsiella pneumoniae; experiment: Minimum inhibitory concentration against Klebsiella pneumoniae MGH-2; in short: as §1
[5] = test system: Pseudomonas aeruginosa; experiment: Minimum inhibitory concentration against Pseudomonas aeruginosa UI-18; in short: as §1
[6] = test system: Providencia rettgeri; experiment: Minimum inhibitory concentration against Providencia rettgeri M-1771; in short: as §1
[7] = test system: Streptococcus pneumoniae; experiment: Minimum inhibitory concentration against Streptococcus pneumoniae SV-1; in short: as §1
[8] = test system: Staphylococcus aureus; experiment: Minimum inhibitory concentration against Staphylococcus aureus H-228; in short: as §1
[9] = test system: Streptococcus pyogenes; experiment: Minimum inhibitory concentration against Streptococcus pyogenes C-203; in short: as §1
[10] = test system: Staphylococcus aureus; experiment: Minimum inhibitory concentration against Staphylococcus aureus UC-76; in short: as §1
[11] = Escherichia coli, read-out: MIC
[12] = Enterococcus faecalis, read-out: MIC
[13] = Enterobacter cloacae, read-out: MIC
[14] = Klebsiella pneumoniae, read-out: MIC
[15] = Pseudomonas aeruginosa, read-out: MIC
[16] = Providencia rettgeri, read-out: MIC
[17] = Streptococcus pneumoniae, read-out: MIC
[18] = Staphylococcus aureus, read-out: MIC
[19] = Streptococcus pyogenes, read-out: MIC

SMILES | MIC [1, 11] [µg/mL] | MIC [2, 12] [µg/mL] | MIC [3, 13] [µg/mL] | MIC [4, 14] [µg/mL] | MIC [5, 15] [µg/mL] | MIC [6, 16] [µg/mL] | MIC [7, 17] [µg/mL] | MIC [8, 18] [µg/mL] | MIC [9, 19] [µg/mL] | MIC [10, 18] [µg/mL] | MIC [1] [µg/mL] | MIC [2] [µg/mL] | MIC [3] [µg/mL] | MIC [4] [µg/mL] | MIC [6] [µg/mL] | MIC [7] [µg/mL] | MIC [8] [µg/mL] | MIC [9] [µg/mL] | MIC [10] [µg/mL] | MIC [5] [µg/mL]
COC(=O)c1ccc(C2CN(c3c(F)cc4c(=O)c(C(=O)O)cn(C5CC5)c4c3F)CC2N)cc1 (stereo not given) | 0.4 (≈ 0.827 µM) | 0.4 (≈ 0.827 µM) | 0.4 (≈ 0.827 µM) | 0.8 (≈ 1.65 µM) | 3.1 (≈ 6.41 µM) | 1.6 (≈ 3.31 µM) | 0.4 (≈ 0.827 µM) | 0.1 (≈ 0.207 µM) | 0.4 (≈ 0.827 µM) | 0.05 (≈ 0.103 µM) |  |  |  |  |  |  |  |  |  | 
Nc1c(F)c(N2CC(N)C(c3ccc(F)cc3)C2)c(F)c2c1c(=O)c(C(=O)O)cn2C1CC1 (trans isomer) | 0.1 (≈ 0.218 µM) | 0.1 (≈ 0.218 µM) | 0.1 (≈ 0.218 µM) | 0.1 (≈ 0.218 µM) | 1.6 (≈ 3.49 µM) | 0.2 (≈ 0.436 µM) | 0.1 (≈ 0.218 µM) | 0.025 (≈ 0.0545 µM) | 0.1 (≈ 0.218 µM) | 0.013 (≈ 0.0284 µM) |  |  |  |  |  |  |  |  |  | 
COc1ccccc1C1CN(c2nc3c(cc2F)c(=O)c(C(=O)O)cn3C2CC2)CC1N (cis isomer) |  |  |  |  | > 3.1 |  |  |  |  |  | 0.8 (≈ 1.82 µM) | 0.8 (≈ 1.82 µM) | 0.8 (≈ 1.82 µM) | 1.6 (≈ 3.65 µM) | 3.1 (≈ 7.07 µM) | 0.8 (≈ 1.82 µM) | 0.4 (≈ 0.912 µM) | 1.6 (≈ 3.65 µM) | 0.2 (≈ 0.456 µM) | 
NCC1CN(c2nc3c(cc2F)c(=O)c(C(=O)O)cn3C2CC2)CC1c1ccc(N)cc1 (trans isomer) |  |  |  |  |  |  |  |  |  |  | 0.2 (≈ 0.457 µM) | 0.1 (≈ 0.229 µM) | 0.2 (≈ 0.457 µM) | 0.2 (≈ 0.457 µM) | 0.4 (≈ 0.914 µM) | 0.05 (≈ 0.114 µM) | 0.4 (≈ 0.914 µM) | 0.05 (≈ 0.114 µM) | 0.05 (≈ 0.114 µM) | 1.6 (≈ 3.66 µM)
COc1ccccc1C1CN(c2c(F)cc3c(=O)c(C(=O)O)cn(C4CC4)c3c2F)CC1N (trans isomer) | 0.2 (≈ 0.439 µM) | 0.1 (≈ 0.22 µM) | 0.4 (≈ 0.878 µM) | 0.4 (≈ 0.878 µM) | 3.1 (≈ 6.81 µM) | 0.8 (≈ 1.76 µM) | 0.1 (≈ 0.22 µM) | 0.05 (≈ 0.11 µM) | 0.1 (≈ 0.22 µM) | 0.025 (≈ 0.0549 µM) |  |  |  |  |  |  |  |  |  | 
NCc1cccc(C2CN(c3c(F)cc4c(=O)c(C(=O)O)cn(C5CC5)c4c3F)CC2CN)c1 (trans isomer) | 1.6 (≈ 3.42 µM) | 0.8 (≈ 1.71 µM) | 1.6 (≈ 3.42 µM) | 1.6 (≈ 3.42 µM) | 6.3 (≈ 13.4 µM) | 3.1 (≈ 6.62 µM) | 0.2 (≈ 0.427 µM) | 1.6 (≈ 3.42 µM) | 0.1 (≈ 0.213 µM) | 0.2 (≈ 0.427 µM) |  |  |  |  |  |  |  |  |  | 
COC(=O)c1ccc(C2CN(c3nc4c(cc3F)c(=O)c(C(=O)O)cn4C3CC3)CC2N)cc1 (trans isomer) | 0.4 (≈ 0.858 µM) | 0.4 (≈ 0.858 µM) | 0.4 (≈ 0.858 µM) | 0.4 (≈ 0.858 µM) | 3.1 (≈ 6.65 µM) | 0.8 (≈ 1.72 µM) | 0.8 (≈ 1.72 µM) | 0.2 (≈ 0.429 µM) | 0.8 (≈ 1.72 µM) | 0.1 (≈ 0.214 µM) |  |  |  |  |  |  |  |  |  | 
NCC1CN(c2c(F)cc3c(=O)c(C(=O)O)cn(C4CC4)c3c2F)CC1c1ccc(N)cc1 (stereo not given) | 0.1 (≈ 0.22 µM) | 0.05 (≈ 0.11 µM) | 0.1 (≈ 0.22 µM) | 0.2 (≈ 0.44 µM) | 1.6 (≈ 3.52 µM) | 0.2 (≈ 0.44 µM) | 0.05 (≈ 0.11 µM) | 0.1 (≈ 0.22 µM) | 0.05 (≈ 0.11 µM) | 0.025 (≈ 0.055 µM) |  |  |  |  |  |  |  |  |  | 
CCOC(=O)C1CC1C1CN(c2cc3c(cc2F)c(=O)c(C(=O)O)cn3C2CC2)CC1N (trans isomer) | 0.2 (≈ 0.451 µM) | 0.8 (≈ 1.8 µM) | 0.2 (≈ 0.451 µM) | 0.4 (≈ 0.902 µM) | 3.1 (≈ 6.99 µM) | 0.8 (≈ 1.8 µM) | 0.8 (≈ 1.8 µM) | 1.6 (≈ 3.61 µM) | 0.8 (≈ 1.8 µM) | 0.2 (≈ 0.451 µM) |  |  |  |  |  |  |  |  |  | 
NC1CN(c2nc3c(cc2F)c(=O)c(C(=O)O)cn3C2CC2)CC1c1ccc(Cl)c(Cl)c1 (trans isomer) | 0.4 (≈ 0.838 µM) | 0.2 (≈ 0.419 µM) | 0.4 (≈ 0.838 µM) | 0.4 (≈ 0.838 µM) | 3.1 (≈ 6.49 µM) | 0.8 (≈ 1.68 µM) | 0.2 (≈ 0.419 µM) | 0.1 (≈ 0.21 µM) | 0.4 (≈ 0.838 µM) | 0.05 (≈ 0.105 µM) |  |  |  |  |  |  |  |  |  | 
NC1CN(c2nc3c(cc2F)c(=O)c(C(=O)O)cn3C2CC2)CC1c1ccc(O)cc1 (trans isomer) | 0.1 (≈ 0.236 µM) | 0.1 (≈ 0.236 µM) | 0.1 (≈ 0.236 µM) | 0.2 (≈ 0.471 µM) | 1.6 (≈ 3.77 µM) | 0.4 (≈ 0.942 µM) | 0.2 (≈ 0.471 µM) | 0.4 (≈ 0.942 µM) | 0.2 (≈ 0.471 µM) | 0.1 (≈ 0.236 µM) |  |  |  |  |  |  |  |  |  | 
NC1CN(c2c(F)cc3c(=O)c(C(=O)O)cn(C4CC4)c3c2F)CC1c1ccc(Cl)c(Cl)c1 (trans isomer) | 0.1 (≈ 0.202 µM) | 0.1 (≈ 0.202 µM) | 0.2 (≈ 0.405 µM) | 0.2 (≈ 0.405 µM) | 1.6 (≈ 3.24 µM) | 0.2 (≈ 0.405 µM) | 0.1 (≈ 0.202 µM) | 0.05 (≈ 0.101 µM) | 0.1 (≈ 0.202 µM) | 0.013 (≈ 0.0263 µM) |  |  |  |  |  |  |  |  |  | 
CCOC(=O)C1CC1C1CN(c2nc3c(cc2F)c(=O)c(C(=O)O)cn3C2CC2)CC1N (trans isomer) | 1.6 (≈ 3.6 µM) | 1.6 (≈ 3.6 µM) | 1.6 (≈ 3.6 µM) | 3.1 (≈ 6.97 µM) | 2.5 (≈ 5.62 µM) | 6.3 (≈ 14.2 µM) | 1.6 (≈ 3.6 µM) | 1.6 (≈ 3.6 µM) | 1.6 (≈ 3.6 µM) | 0.4 (≈ 0.9 µM) |  |  |  |  |  |  |  |  |  | 
NCc1cccc(C2CN(c3nc4c(cc3F)c(=O)c(C(=O)O)cn4C3CC3)CC2N)c1 (trans isomer) | 0.8 (≈ 1.83 µM) | 0.8 (≈ 1.83 µM) | 0.8 (≈ 1.83 µM) | 0.8 (≈ 1.83 µM) | 3.1 (≈ 7.09 µM) | 1.6 (≈ 3.66 µM) | 0.2 (≈ 0.457 µM) | 3.1 (≈ 7.09 µM) | 0.2 (≈ 0.457 µM) | 0.4 (≈ 0.914 µM) |  |  |  |  |  |  |  |  |  | 
